# Shown are actives, neighbours in structure and some others; about 2.9% of the full set was active somewhere.
# Jurkat viability: cytotoxicity toward Jurkat cells | Jurkat E6.1 viability, ATP luminescence, 48 h | inhibition, % at 4 µM | 56,000 tested, 1.2% active | AID 463;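 active = inhibition above the mean inhibition of all tested compounds plus 3 SD, cut at about 28% in these data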
# RORA act: RORA (human) activation; P35398; CHO-K1 Gal4-RORA LBD luciferase reporter, luminescence; percent increase over mock-subtracted basal signal; activation, % at 10 µM; 65,000 tested, 1.5% active; AID 560;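 active = activation above the mean of all tested compounds plus 3 SD, cut at about 49% in these data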;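 also: 0% = DMSO-treated RORA cells and 100% = added signal equal to DMSO minus mock-transfected cells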
# MT1-MMP txn act: activates MT1-MMP transcription | AID 750 | HT1080 MT1-MMP promoter luciferase reporter, luminescence, overnight; hits give high values | 86,000 tested, 0.16% active | activation factor at 10 µM;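 active = activation factor of at least 2 for MT1-MMP transcription at 10 µM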
# HEK293 NFkB inh: lowers PMA/ionomycin-induced NF-kB signal in HEK293 cells | HEK-293 NF-kB luciferase reporter, luminescence | AID 465 | 62,000 tested, 0.21% active | inhibition, % at 3 µM;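 active = inhibition above the mean of all tested compounds plus 3 SD, cut at about 40% in these data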;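 also: 0% = stimulated DMSO wells and 100% = 10 µM reference inhibitor 5653914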
#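 System – HEK-293 cells with stable firefly luciferase reporter driven by four HIV NF-kB elements · Doses – one dose, 3 µM · Schedule – 1 h compound pre-incubation, 16 h PMA/ionomycin at 37 °C · Technique – luminescence from luciferase substrate reagent · Measure – percent inhibition normalized per plate to DMSO and reference-inhibitor controls · Replicates – tested once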
# SF1 activator: activators of human nuclear receptor SF-1 | activation, % at 10 µM | CHO-K1 Gal4-SF-1 LBD luciferase reporter; % increase over DMSO SF-1-specific signal | AID 522 | Q13285 | 65,000 tested, 1.9% active;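 active = activation above the mean activation of all tested compounds plus 3 SD, cut at about 50% in these data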
# Target sequence (Q13285 whole entry, looked up, the tested form may be a part): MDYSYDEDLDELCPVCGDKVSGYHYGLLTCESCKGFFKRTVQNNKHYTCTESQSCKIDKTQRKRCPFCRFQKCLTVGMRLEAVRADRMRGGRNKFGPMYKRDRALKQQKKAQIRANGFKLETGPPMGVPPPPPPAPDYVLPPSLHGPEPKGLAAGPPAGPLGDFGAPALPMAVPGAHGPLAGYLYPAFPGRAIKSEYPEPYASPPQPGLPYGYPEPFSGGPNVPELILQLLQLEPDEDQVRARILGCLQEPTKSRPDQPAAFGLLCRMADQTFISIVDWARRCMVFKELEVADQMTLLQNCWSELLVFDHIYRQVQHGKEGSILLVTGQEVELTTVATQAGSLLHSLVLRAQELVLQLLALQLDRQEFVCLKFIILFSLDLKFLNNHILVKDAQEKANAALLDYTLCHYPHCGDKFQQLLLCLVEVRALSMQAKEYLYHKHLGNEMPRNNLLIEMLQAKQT
#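 Assay system: CHO-K1 cells co-transfected with Gal4 DBD–human SF-1 LBD, 5xGal4 luciferase reporter; doses: 10 µM only; incubation: 20 h compound exposure at 37 °C after 1 h cell settling; signal: luciferase light emission; evaluation: percent activation versus DMSO; repeats: one test per compound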
# The depositor's hits bear a star; x = not tested or not shown.
SMILES,Jurkat viability,RORA act,MT1-MMP txn act,HEK293 NFkB inh,SF1 activator
CC(=O)Nc1ccccc1-c1nnc(SCc2ccccc2Cl)[nH]c1=O,x,x,1.1,x,x
Cc1oc(-c2ccccc2F)nc1CN1CCC(C(=O)NCCC2=CCCCC2)CC1,7,-13,1.4,14,-5
CCCCOc1ccc(C(=O)Nc2cccc(C)n2)cc1,7,55*,0.8,-2,59*
Cc1ccc(NC2=CC(=O)CC(c3ccco3)C2)c(N)c1 (stereo not drawn),19,50*,1.2,13,58*
CN(C)S(=O)(=O)c1ccc(C(=O)Nc2nc(-c3cccs3)cs2)cc1,36*,24,1.1,1,40
COc1cc2c(C#N)c(N3CCN(C)CC3)nc(N)c2c(N)n1,x,x,1.2,x,x
CCc1nnc(SCc2cn3c(C)cc(C)nc3n2)n1N,0,-19,1.1,25,0
CCOc1ccc2nc(N3CCOCC3)nc(C)c2c1,-6,51*,1,-26,47
C=CCNC(=O)C1CCN(c2nc(C)cc(-c3ccccc3)n2)CC1,-2,33,1.7,-42,102*
CCOc1ccc(N2C(=O)c3ccccc3C2=O)cc1,x,x,1.3,x,x
NC(=O)c1cc2ccc(O)cc2oc1=Nc1ccccc1,11,32,1.2,2,17
CC1=C(C(=O)OCc2ccc3c(c2)OCO3)C(c2ccccc2)NC(=O)N1 (stereo not drawn),38*,-17,1,37,-13
Cc1cc(NC(=O)c2noc3c2CCCC3)no1,6,7,1.3,4,13
CC(C)OCCCN1C(=O)c2[nH]nc(-c3ccccc3O)c2C1c1cccc(Cl)c1 (stereo not drawn),8,5,1.3,7,7
O=C(NCC1CCCO1)c1nnc(Cc2ccc(F)cc2)o1 (stereo not drawn),5,-14,1,2,-2
O=C(OCC(=O)N1CCN(C(=O)c2ccco2)CC1)c1ccccc1OCc1ccc(Cl)cc1,-11,-3,1.2,8,2
O=C(CCc1ccccc1)Nc1ccncc1,2,-8,1.2,13,-14
COc1cccc2c(=O)c(SC(F)(F)C(F)C(F)(F)F)c(C)[nH]c12 (stereo not drawn),x,46,1.6,x,51*
Cc1nn(C)cc1CNC(=O)Nc1cccc(Cl)c1,x,x,1.6,x,x
Cc1ccc(NC(=O)NC2CCCCC2)cc1Cl,-6,106*,1.3,-48,74*
O=C(Cn1c(=O)[nH]c2ccsc2c1=O)NC1CCCCCC1,x,-8,1,10,8
CCC(C)Nc1nc2c(c(=O)n(C)c(=O)n2C)n1Cc1ccc(Cl)cc1 (stereo not drawn),3,20,1.2,1,5
COc1ccc(NC(=O)CSc2nc(C)c3c(c2C#N)CCCC3)cc1,x,x,1.1,x,x
Oc1ccc(Cl)cc1CNc1ccc(Br)cn1,56*,33,1.5,-4,89*
CCOC(=O)C1CCN(S(=O)(=O)c2ccc(-c3nc4ccccc4s3)s2)CC1,-4,10,1.7,-8,68*
SMILES,Jurkat viability,RORA act,MT1-MMP txn act,HEK293 NFkB inh,SF1 activator
CCCc1cc(=O)n2[nH]c(-c3ccc(Br)cc3)cc2n1,-6,38,1.6,-36,112*
COc1ccc(OC)c(C2=NOC(C(=O)NCc3ccco3)C2)c1 (stereo not drawn),x,x,1.1,x,x
COc1ccc(-c2nnc(-c3ccc(OCC(C)C)cc3)o2)cc1,x,x,1.1,x,x
CCOc1ccc(-c2[nH]ncc2Oc2ccccc2OC)c(O)c1,-2,-16,1,6,5
CC(C)c1cc(C(=O)Nc2cccnc2)no1,7,61*,1.4,-9,30
CCN(CC)c1ccc(-n2cc3c(=O)n(C)c(=O)n(C)c3c2)cc1,-4,6,1.2,8,56*
COc1ccc2[nH]c(=O)c(CN(Cc3ccccc3)Cc3nnnn3CC3CCCO3)cc2c1 (stereo not drawn),-8,83*,1,-9,57*
O=C(O)c1cccc(COc2ccc(CO)cc2Cl)c1,7,-94,0,94*,-94
O=S(=O)(CCSc1ccccn1)c1nc2ccccc2s1,50*,2,0.9,24,9
Cc1noc(C)c1COc1cccc(C(=O)OCC(=O)N2CC(=O)Nc3ccccc32)c1,84*,25,0.9,-4,24
C/C(=N/Oc1nc(C)cc(C)n1)c1ccc(F)cc1,x,x,1.5,x,x
CN(C)c1ccc2c(c1)OC(N)=C(C#N)C2c1cccc(F)c1 (stereo not drawn),86*,-30,0.5,44*,-56
CCOC(=O)c1[nH]c(C)c(C(=O)Nc2ccc(F)cc2)c1C,8,-8,1,6,-13
COc1ccc(NC(=O)c2cnc3sccn3c2=O)cc1OC,4,8,0.9,15,14
c1ccc2oc(CCc3nc4ccccc4o3)nc2c1,-6,45,1.1,10,35
Cc1ccc2nc(C3CCN(S(=O)(=O)c4ccc5ccccc5c4)CC3)[nH]c2c1,x,x,1,x,x
CC(C)C1N=C(c2ccc3c(c2)OCO3)CC(c2ccccc2O)N1 (stereo not drawn),x,x,2*,x,x
COc1ccccc1N1CCN(C(=O)c2c(-c3ccccc3)noc2C)CC1,88*,34,0.7,22,28
COC(=O)c1ccc(Oc2nc(C)cc(Oc3ccccc3)n2)cc1,-14,8,0.8,9,-4
Cn1c(SCc2ccccc2Cl)nnc1-c1cnccn1,x,52*,1.6,-10,56*
COc1ccc(NC(=O)C2CCCN2S(=O)(=O)c2cccc3cccnc23)c(OC)c1 (stereo not drawn),-16,-3,x,4,-12
COc1ccc(NC(=O)c2cc(C(C)C)on2)c(OC)c1,-8,70*,1.5,-12,50*
O=C(Nc1ccc2c(c1)OCCO2)C1CCCN(S(=O)(=O)c2cnc[nH]2)C1 (stereo not drawn),-1,-2,1.1,13,15
CCOCCCNc1ccc(-c2ccccc2)nn1,-4,47,1.5,-20,58*
CCOC(=O)c1[nH]c(C)c(C(=O)Nc2ccc(C)cc2C)c1C,93*,34,0.7,24,43
SMILES,Jurkat viability,RORA act,MT1-MMP txn act,HEK293 NFkB inh,SF1 activator
CCOC(=O)c1ccc(Oc2cc(C)nc(SC)n2)cc1,75*,57*,0.8,17,31
CC(C)(C)C1CCc2onc(C(=O)Nc3cccnc3)c2C1 (stereo not drawn),7,8,1,24,-15
NC(=O)c1ccsc1NC(=O)COc1ccccc1,1,30,1.3,-7,68*
Cc1cnc(C(=O)Nc2nnc(C)s2)cn1,-11,-2,1.2,10,1
CN(C1CCS(=O)(=O)C1)S(=O)C12CC3CC(CC(C3)C1)C2 (stereo not drawn),-12,3,1,1,-3
Oc1[nH]c2ccccc2c1C=Nc1ccc2c(c1)OCO2,-5,84*,1.4,-52,62*
CCCSc1nc(C)c(CC(=O)O)c(=O)[nH]1,x,1,1.1,x,-14
CC1(C)NC(=O)N(CC(O)CN2CCCCC2)C1=O (stereo not drawn),-4,9,1.1,0,51*
CCOc1ccc2nc(SCC(=O)c3cccs3)sc2c1,-1,26,1.3,-21,54*
